Measurements from different studies.
Protocols differ between the studies behind these lines.

Structure (SMILES) | cell line | observed | action | method | time | setting | IC50
CCC(=CCc1c(O)cc2c(c1O)C(=O)C[C@@H](c1ccc(O)cc1)O2)CC | HeLa | cell growth or viability |  | MTT | 48 h |  | 22.8 µM
COc1ccc(Nc2ncnc3c2ncn3Cc2ccc(C(=O)NO)cc2)cc1 | NB-4 | cell growth or viability |  | MTT | 72 h |  | 0.87 µM
CN1C(=O)C(=O)c2cc3c(c4c2c1cc1ccccc14)OCO3 | H69AR | cell growth or viability |  | MTT | 75 h |  | 44.6 µM
NCc1ccc(-c2nn(Cc3ccccn3)c3cccnc23)o1 | CC-LP-1 | cell growth or viability |  | ATP luminescence |  |  | > 46 µM
O=C(CSc1nc2ccccc2s1)N/N=C/c1ccc(OCC(=O)Nc2ccc(Br)cc2)cc1 | HEL 299 | cell growth or viability |  | MTS | 72 h |  | > 100 µM
NCc1ccc(-c2nn(Cc3ccncc3)c3ccccc23)o1 | CC-LP-1 | cell growth or viability |  | ATP luminescence |  |  | > 46 µM
COc1cccc2c1C(=O)c1c(O)c3c(c(O)c1C2=O)C[C@@](O)(C(=O)CO)C[C@@H]3O[C@H]1C[C@H](N)[C@H](O)[C@H](C)O1 | HeLa | cell growth or viability |  | MTT | 48 h |  | 0.51 µM
O=C(NO)c1ccc(Cn2cnc3c(Nc4ccc(Br)cc4F)ncnc32)cc1 | HEL | cell growth or viability |  | MTT | 72 h |  | 2.46 µM
CS(=O)(=O)NCCCCN=C=S | HDFa | cell growth or viability |  | MTT | 24 h |  | 42.9 µM
COc1ncccc1Cn1nc(-c2ccc(CO)o2)c2ccccc21 | CC-LP-1 | cell growth or viability |  | ATP luminescence |  |  | > 46 µM
CN(C)CCNC(=O)c1cccn2c(=O)c3cc4ccccc4cc3nc12 | SNU-449 | cell growth or viability |  | imaging | 72 h |  | 36.3 µM
COc1cc([C@@H]2c3cc4c(cc3[C@@H](O[C@@H]3O[C@@H]5CO[C@@H](C)O[C@H]5[C@H](O)[C@H]3O)[C@H]3COC(=O)[C@H]23)OCO4)cc(OC)c1O | HEL 299 | cell growth or viability |  | MTS | 72 h |  | > 10 µM
OCc1ccc(-c2nn(Cc3ccccn3)c3ccccc23)o1 | CC-LP-1 | cell growth or viability |  | ATP luminescence |  |  | > 46 µM
COc1ccc(Nc2ncnc3c2ncn3Cc2ccc(C(=O)Nc3ccccc3N)cc2)cc1 | HEL | cell growth or viability |  | MTT | 72 h |  | 16.8 µM
C=CC(=O)N1CCC[C@@H](n2nc(-c3ccc(Oc4ccccc4)cc3)c3c(N)ncnc32)C1 | SU-DHL-6 | cell growth or viability |  | resazurin | 72 h |  | > 0.5 µM
OCc1ccc(-c2nn(Cc3ccncc3)c3ccccc23)o1 | CC-LP-1 | cell growth or viability |  | ATP luminescence |  |  | > 46 µM
CN1CCC(NC2CCc3[nH]c4c(C(N)=O)ccc(-c5ccccc5Cl)c4c3C2)CC1 (stereo not drawn) | BGC-823 | cell growth or viability |  |  | 96 h |  | 0.018 µM
Cc1cc(NS(=O)(=O)c2ccc(NC(=O)/C(C#N)=C/c3ccncc3)cc2)no1 | HSF | cell growth or viability |  | MTT | 48 h |  | > 200 µM

Structure (SMILES) | cell line | observed | action | method | time | setting | IC50
COC(=O)c1cc(C(C)=NNc2nc(-c3ccc4c(c3)OCCCO4)cs2)ccc1O | HSF | cell growth or viability |  | MTT | 96 h |  | 231 µM
C(=N\Nc1cc(N/N=C/c2cccc3cccnc23)nc(-c2ccccc2)n1)/c1cccc2cccnc12 | BGC-823 | cell growth or viability |  | MTT | 48 h |  | 16.9 µM
O=C(CSc1nc2ccccc2s1)N/N=C/c1ccc(OCC(=O)Nc2cccc([N+](=O)[O-])c2)cc1 | HEL 299 | cell growth or viability |  | MTS | 72 h |  | > 100 µM
O=C(NO)c1ccc(Cn2cnc3c(Nc4ccc(Cl)cc4)ncnc32)cc1 | NB-4 | cell growth or viability |  | MTT | 72 h |  | 0.41 µM
Cc1cc2c(C(N)=O)cccc2n1-c1nc2c(c(NCc3ccccc3)n1)CCCN2 | KMS-11 | cell growth or viability |  |  | 72 h |  | 1.3 µM
COc1ccccc1Cn1nc(-c2ccc(CO)o2)c2ccccc21 | CC-LP-1 | cell growth or viability |  | ATP luminescence |  |  | ~46 µM
O=C(NO)c1ccc(Cn2cnc3c(Nc4ccc(F)c(Cl)c4)ncnc32)cc1 | NB-4 | cell growth or viability |  | MTT | 72 h |  | 2.34 µM
Cc1ccc(S(=O)(=O)NC(=O)c2cc3ccccc3n2Cc2ccc(C3CC3)c3ccccc23)cc1 | mouse BMDM | IL-1β release | inhibitor | ELISA |  | LPS-stimulated | 2.61 µM
Cc1cc(NS(=O)(=O)c2ccc(NC(=O)/C(C#N)=C/c3cccnc3)cc2)no1 | HSF | cell growth or viability |  | MTT | 48 h |  | > 200 µM
C(=N\Nc1cc(N/N=C/c2cccc3cccnc23)ncn1)/c1cccc2cccnc12 | BGC-823 | cell growth or viability |  | MTT | 48 h |  | 26.8 µM
Nc1ccccc1NC(=O)c1ccc(Cn2cnc3c(Nc4ccc(Br)cc4F)ncnc32)cc1 | HEL | cell growth or viability |  | MTT | 72 h |  | 17 µM
C#Cc1cccc(Nc2ncnc3cc(OCCOC)c(OCCOC)cc23)c1 | BGC-823 | cell growth or viability |  | MTT | 48 h |  | > 20 µM
OCc1ccc(-c2nn(Cc3ccccn3)c3cccnc23)o1 | CC-LP-1 | cell growth or viability |  | ATP luminescence |  |  | > 46 µM
C(=N\Nc1cc(N/N=C/c2ccc3ccccc3n2)ncn1)/c1ccc2ccccc2n1 | BGC-823 | cell growth or viability |  | MTT | 48 h |  | 12.3 µM
Nc1ccccc1NC(=O)c1ccc(Cn2cnc3c(Nc4ccc(Cl)cc4)ncnc32)cc1 | HEL | cell growth or viability |  | MTT | 72 h |  | 13 µM
CN1CCN(c2ccc(Nc3c4ccccc4nc4ccccc34)cc2)CC1 | SNU-449 | cell growth or viability |  | imaging | 72 h |  | 4.68 µM
O=c1[nH]cc(F)c(=O)[nH]1 | HSF | cell growth or viability |  | MTT | 48 h |  | 76.9 µM
O=C(NO)c1ccc(Cn2cnc3c(Nc4cccc([N+](=O)[O-])c4)ncnc32)cc1 | NB-4 | cell growth or viability |  | MTT | 72 h |  | 0.58 µM
